Experimental data as given in ChEMBL document CHEMBL4145519, “Structural investigations on coumarins leading to chromeno[4,3-c]pyrazol-4-ones and pyrano[4,3-c]pyrazol-4-ones: New scaffolds for the design of the tumor-associated carbonic anhydrase isoforms IX and XII” (Eur J Med Chem, 2018).
Calls of active or inactive are those of the source. No cut-off for these calls is given here.

Columns and labels:
[1] = target: Carbonic anhydrase 1 (Homo sapiens, UniProt P00915); experiment: Inhibition of human CA1 after 15 mins by stopped-flow CO2 hydration assay
[2] = target: Carbonic anhydrase 2 (Homo sapiens, UniProt P00918); experiment: Inhibition of human CA2 after 15 mins by stopped-flow CO2 hydration assay
[3] = target: Carbonic anhydrase 9 (Homo sapiens, UniProt Q16790); experiment: Inhibition of human CA9 after 15 mins by stopped-flow CO2 hydration assay
[4] = target: Carbonic anhydrase 12 (Homo sapiens, UniProt O43570); experiment: Inhibition of human CA12 after 15 mins by stopped-flow CO2 hydration assay
[5] = tested on: HT-29; experiment: Antiproliferative activity against human HT-29 cells at 30 to 300 uM after 48 hrs under normoxic conditions by MTT assay; format: functional, cell-based
Outline: (§1)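 HT-29 colon cancer cells in DMEM high glucose with 20% FBS were seeded at 1·10^4/well. After 24 h they were exposed to 0–300 μM compound for 16, 48 or 72 h in air (20% O2, 5% CO2, 37 °C). MTT (1 mg/ml) was added for 30 min, formazan dissolved in DMSO and read at 550 nm. Viability is relative to untreated control (100%). Quadruplicates on ≥3 cell batches, mean ± SEM.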

[6] = tested on: HT-29; experiment: Antiproliferative activity against human HT-29 cells at 30 to 300 uM after 48 hrs under hypoxic conditions by MTT assay; format: functional, cell-based
Outline: (§2)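 Hypoxic workstation at 0.1% O2, 5% CO2 and residual N2. HT-29 cells (DMEM high glucose, 20% FBS; 1·10^4/well) were treated 24 h post-plating with 0–300 μM compound for 16, 48 or 72 h. Viability was measured by MTT reduction (1 mg/ml, 30 min, 37 °C; DMSO-dissolved formazan, A550) and expressed as % of untreated control. Quadruplicates, ≥3 batches, mean ± SEM.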

[7] = tested on: HT-29; experiment: Antiproliferative activity against human HT-29 cells after 16 hrs under normoxic conditions by MTT assay; format: functional, cell-based; outline: as §1
[8] = tested on: HT-29; experiment: Antiproliferative activity against human HT-29 cells at 30 to 100 uM after 16 hrs under normoxic conditions by MTT assay; format: functional, cell-based; outline: as §1
[9] = Solubility of the compounds at 300 uM; format: physicochemical
[10] = tested on: HT-29; experiment: Antiproliferative activity against human HT-29 cells at 30 to 100 uM after 48 hrs under normoxic conditions by MTT assay; format: functional, cell-based; outline: as §1
[11] = tested on: HT-29; experiment: Antiproliferative activity against human HT-29 cells at 30 to 300 uM after 16 hrs under normoxic conditions by MTT assay; format: functional, cell-based; outline: as §1
[12] = tested on: HT-29; experiment: Antiproliferative activity against human HT-29 cells at 100 uM after 48 hrs under normoxic conditions by MTT assay; format: functional; outline: as §1
[13] = tested on: HT-29; experiment: Antiproliferative activity against human HT-29 cells at 30 to 300 uM after 72 hrs under hypoxic conditions by MTT assay; format: functional, cell-based; outline: as §2
[14] = tested on: HT-29; experiment: Antiproliferative activity against human HT-29 cells at 100 uM after 72 hrs under hypoxic conditions by MTT assay; format: functional; outline: as §2
[15] = tested on: HT-29; experiment: Antiproliferative activity against human HT-29 cells at 30 uM after 48 hrs under hypoxic conditions by MTT assay; format: functional; outline: as §2
[16] = tested on: HT-29; experiment: Antiproliferative activity against human HT-29 cells at 30 to 100 uM after 72 hrs under normoxic conditions by MTT assay; format: functional, cell-based; outline: as §1
[17] = tested on: HT-29; experiment: Antiproliferative activity against human HT-29 cells at 30 to 100 uM after 72 hrs under hypoxic conditions by MTT assay; format: functional, cell-based; outline: as §2

Sequence of Carbonic anhydrase 12 (O43570 whole entry): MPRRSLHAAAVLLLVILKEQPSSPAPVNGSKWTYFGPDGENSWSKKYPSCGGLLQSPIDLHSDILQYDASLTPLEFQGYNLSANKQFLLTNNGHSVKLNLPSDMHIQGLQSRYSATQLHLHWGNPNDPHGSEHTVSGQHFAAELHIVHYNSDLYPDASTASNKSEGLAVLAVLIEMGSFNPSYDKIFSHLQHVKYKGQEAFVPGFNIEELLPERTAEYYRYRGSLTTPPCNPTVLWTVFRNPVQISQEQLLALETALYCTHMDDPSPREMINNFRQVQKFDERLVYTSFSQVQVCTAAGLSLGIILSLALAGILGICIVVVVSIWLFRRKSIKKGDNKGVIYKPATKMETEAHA
Sequence of Carbonic anhydrase 1 (P00915 whole entry): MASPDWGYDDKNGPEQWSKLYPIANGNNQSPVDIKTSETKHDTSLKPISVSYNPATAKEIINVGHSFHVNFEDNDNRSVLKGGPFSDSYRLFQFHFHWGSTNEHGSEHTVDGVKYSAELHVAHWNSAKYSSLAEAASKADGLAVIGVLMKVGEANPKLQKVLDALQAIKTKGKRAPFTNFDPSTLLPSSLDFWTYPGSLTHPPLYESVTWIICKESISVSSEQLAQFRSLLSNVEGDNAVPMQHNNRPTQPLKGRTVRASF

SMILES | Ki [1] [nM] | Ki [2] [nM] | Ki [3] [nM] | Ki [4] [nM] | further results
Cc1nn(Cc2ccccc2)c2c1c(=O)oc1ccccc12 | > 10000 | > 10000 | 371 | 732 | –
O=c1oc2ccccc2c2c1c(Cc1ccccc1)nn2Cc1ccccc1 | > 10000 | > 10000 | 31.5 | 819 | –
Cc1c2c(=O)oc3ccccc3c2nn1-c1ccccc1 | > 10000 | > 10000 | 38.1 | 593 | –
Cc1c2c(=O)oc3ccc([N+](=O)[O-])cc3c2nn1-c1ccccc1 | > 10000 | > 10000 | 35.8 | 360 | –
Cc1nn(-c2ccccc2)c2c1c(=O)oc1ccc(Br)cc12 | > 10000 | > 10000 | 8.5 | 7.1 | –
Cc1nn(-c2ccccc2)c2c1c(=O)oc1cc(Cl)c([N+](=O)[O-])cc12 | > 10000 | > 10000 | 801 | 6060 | –
Cc1nn(-c2ccccc2)c2c1c(=O)oc1ccc(NCc3ccccc3)cc12 | > 10000 | > 10000 | 37.8 | 360 | –
O=c1oc2ccccc2c2nn(Cc3ccccc3)c(Cc3ccccc3)c12 | > 10000 | > 10000 | 290 | 672 | –
Cc1nn(-c2ccccc2C(=O)O)c2c1c(=O)oc1ccccc12 | > 10000 | > 10000 | 76.8 | 27.3 | –
Cc1nn(-c2ccccc2)c2c1c(=O)oc1cc(Cl)ccc12 | > 10000 | > 10000 | 57.9 | 819 | –
CC(=O)c1cc2cc([N+](=O)[O-])c(Cl)cc2oc1=O | > 10000 | > 10000 | 561 | 6400 | –
CC(=O)c1c(O)c2ccccc2oc1=O | > 10000 | > 10000 | 35.9 | 453 | –
CC(=O)c1c(O)c2cc([N+](=O)[O-])ccc2oc1=O | > 10000 | > 10000 | 44.2 | 357 | –
Cc1nn(-c2ccccc2)c2c1c(=O)oc1ccc(NC(=O)c3ccccc3)cc12 | > 10000 | > 10000 | 15.3 | > 10000 | Activity [11]: Active; Activity [5]: Active; Activity [12]: 50%; Activity [13]: Active; Activity [14]: 40%
O=c1oc2ccccc2c2c1cnn2-c1ccccc1 | > 10000 | > 10000 | 30.1 | > 10000 | Activity [11]: Active; Activity [5]: Active; Activity [6]: Active; Activity [15]: <=70%
CC(=O)c1c(O)c2cc(Br)ccc2oc1=O | > 10000 | > 10000 | 8.2 | 5.6 | Activity [8]: Active; Activity [6]: Active; solubility [9]: Insoluble; Activity [12]: 35%; Activity [16]: Active; Activity [10]: Active; Activity [17]: Active
Cc1nn(-c2ccccc2)c2c1c(=O)oc1ccc([N+](=O)[O-])cc12 | > 10000 | > 10000 | 27.1 | > 10000 | Activity [5]: Active; Activity [6]: Active; Activity [7]: Dose-dependent effect
CC(=O)c1cc2ccccc2oc1=O [3-ACETYLCOUMARIN] | > 10000 | > 10000 | 152 | 7.8 | –
Cn1nc(Cc2ccccc2)c2c(=O)oc3ccccc3c21 | > 10000 | > 10000 | 19.7 | 343 | –
Cc1c2c(=O)oc3ccc(Br)cc3c2nn1-c1ccccc1 | > 10000 | > 10000 | 25.2 | > 10000 | –
CC(=O)Nc1ccc2oc(=O)c3c(C)nn(-c4ccccc4)c3c2c1 | > 10000 | > 10000 | 26.8 | 646 | –
CCOc1c(C(C)=O)c(=O)oc2ccc(Br)cc12 | > 10000 | > 10000 | 46.4 | 737 | –

Now from value to molecule, other results behind:

Ki [1] [nM] | Ki [2] [nM] | Ki [3] [nM] | Ki [4] [nM] | SMILES | further results
> 10000 | > 10000 | 40.2 | > 10000 | COc1ccc(-n2nc(C)c3c(=O)oc4ccccc4c32)cc1 | –
> 10000 | > 10000 | 1960 | 24.7 | Cc1nn(-c2ccc(C(=O)O)cc2)c2c1c(=O)oc1ccccc12 | –
> 10000 | > 10000 | 59.4 | 360 | Cc1nn(-c2ccccc2)c2c1c(=O)oc1ccc(N(C)C)cc12 | –
> 10000 | > 10000 | 90.7 | 706 | COc1c(C(C)=O)c(=O)oc2ccc(Br)cc12 | –
> 10000 | > 10000 | 9.6 | 5.8 | Cc1nn(-c2ccccc2)c2c1c(=O)oc1ccccc12 | Activity [5]: Active; Activity [6]: Active; Activity [7]: Dose-dependent effect
> 10000 | > 10000 | 77.9 | 583 | Cc1nn(-c2ccccc2)c2c1c(=O)oc1ccc(NC(=O)Nc3ccccc3)cc12 | –
> 10000 | > 10000 | 26.6 | 518 | Cc1cc2c(c(C)nn2-c2ccccc2)c(=O)o1 | –
> 10000 | > 10000 | 555 | 33.3 | Cn1nc2c(c1Cc1ccccc1)c(=O)oc1ccccc12 | –
> 10000 | > 10000 | 44.9 | 695 | CC(=O)c1cc2cc([N+](=O)[O-])ccc2oc1=O | –
> 10000 | > 10000 | – | > 10000 | Cc1ccc(-n2nc(C)c3c(=O)oc4ccccc4c32)cc1 | Activity [8]: Active; solubility [9]: Insoluble; Activity [10]: Active
> 10000 | > 10000 | 403 | > 10000 | Cc1nn(-c2ccc(Cl)cc2)c2c1c(=O)oc1ccccc12 | –
> 10000 | > 10000 | 809 | 4530 | CC(=O)c1cc2ccc(Cl)cc2oc1=O | –
> 10000 | > 10000 | 41.4 | > 10000 | Cc1cc2nn(-c3ccccc3)c(C)c2c(=O)o1 | Activity [5]: Active; Activity [6]: Active; Activity [7]: Dose-dependent effect; Activity [13]: Active
> 10000 | > 10000 | 37.6 | > 10000 | O=c1oc2ccccc2c2nn(-c3ccccc3)cc12 | –
> 10000 | > 10000 | 28.4 | 674 | COc1c(C(C)=O)c(=O)oc2ccccc12 | –
> 10000 | > 10000 | 34.5 | > 10000 | Cc1nn(-c2ccccc2)c2c1c(=O)oc1ccc(N)cc12 | Activity [11]: Active; Activity [5]: Active; Activity [6]: Active; Activity [13]: Active
> 10000 | > 10000 | 51.3 | 737 | CNc1ccc2oc(=O)c3c(C)nn(-c4ccccc4)c3c2c1 | –
